{"source": "ChEMBL document CHEMBL2407047", "about": "“Molecular design, synthesis and biological evaluation of 1,4-dihydro-4-oxoquinoline ribonucleosides as TcGAPDH inhibitors with trypanocidal activity” (Bioorg Med Chem Lett, 2013)", "key": {"[1]": {"compound": "COc1ccc2c(=O)c(C(=O)O)cn([C@@H]3O[C@H](CO)[C@@H](O)[C@H]3O)c2c1", "experiment": "(§1) Competitive inhibition of Trypanosoma cruzi glycosomal GAPDH assessed as increase in NAD+ Km by ITC method", "summary_of_the_method": "(§2)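 Enzyme assays were run by isothermal titration calorimetry (ITC), probing the GAPDH NAD+ cosubstrate site and the active site. Affinity is reported as apparent Ki. Mode of inhibition was judged from how NAD+ and G3P KM and Vmax respond. Kinetic models were compared by second-order Akaike's information criterion.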"}, "[2]": {"compound": "COc1ccc2c(c1)c(=O)c(C(=O)O)cn2[C@@H]1O[C@H](CO)[C@@H](O)[C@H]1O", "experiment": "as §1", "summary_of_the_method": "as §2"}, "[3]": {"compound": "Cc1ccc2c(=O)c(C(=O)O)cn([C@@H]3O[C@H](CO)[C@@H](O)[C@H]3O)c2c1", "experiment": "as §1", "summary_of_the_method": "as §2"}, "[4]": {"compound": "Cc1ccc2c(c1)c(=O)c(C(=O)O)cn2[C@@H]1O[C@H](CO)[C@@H](O)[C@H]1O", "experiment": "as §1", "summary_of_the_method": "as §2"}, "[5]": {"compound": "O=C(O)c1cn([C@@H]2O[C@H](CO)[C@@H](O)[C@H]2O)c2cc(Br)ccc2c1=O", "experiment": "as §1", "summary_of_the_method": "as §2"}, "[6]": {"compound": "O=C(O)c1cn([C@@H]2O[C@H](CO)[C@@H](O)[C@H]2O)c2ccc(Br)cc2c1=O", "experiment": "as §1", "summary_of_the_method": "as §2"}, "[7]": {"compound": "O=C(O)c1cn([C@@H]2O[C@H](CO)[C@@H](O)[C@H]2O)c2ccc(Cl)cc2c1=O", "experiment": "as §1", "summary_of_the_method": "as §2"}}}
{"protein": "Glyceraldehyde-3-phosphate dehydrogenase, glycosomal (Trypanosoma cruzi), P22513 (protein) MPIKVGINGFGRIGRMVFQALCEDGLLGTEIDVVAVVDMNTDAEYFAYQMRYDTVHGKFKYEVTTTKSSPSVAKDDTLVVNGHRILCVKAQRNPADLPWGKLGVEYVIESTGLFTAKAAAEGHLRGGARKVVISAPASGGAKTLVMGVNHHEYNPSEHHVVSNASCTTNCLAPIVHVLVKEGFGVQTGLMTTIHSYTATQKTVDGVSVKDWRGGRAAAVNIIPSTTGAAKAVGMVIPSTQGKLTGMSFRVPTPDVSVVDLTFTAARDTSIQEIDAALKRASKTYMKGILGYTDEELVSADFINDNRSSIYDSKATLQNNLPKERRFFKIVSWYDNEWGYSHRVVDLVRHMASKDRSARL", "values": [{"measurement": "Km", "setting": "[1]", "value": 67.7, "unit": "µM"}, {"measurement": "Km", "setting": "[2]", "value": 47, "unit": "µM"}, {"measurement": "Km", "setting": "[3]", "value": 46.9, "unit": "µM"}, {"measurement": "Km", "setting": "[4]", "value": 48.5, "unit": "µM"}, {"measurement": "Km", "setting": "[5]", "value": 50, "unit": "µM"}, {"measurement": "Km", "setting": "[6]", "value": 62.6, "unit": "µM"}, {"measurement": "Km", "setting": "[7]", "value": 63.4, "unit": "µM"}]}
